Results reported in ChEMBL document CHEMBL4130355, “Development of a series of novel 4-anlinoquinazoline derivatives possessing quinazoline skeleton: Design, synthesis, EGFR kinase inhibitory efficacy, and evaluation of anticancer activities in vitro” (Eur J Med Chem, 2017).

Key:
A549 [1] = assay: Antiproliferative activity against human A549 cells after 72 hrs by MTT assay; assay type: functional, cell-based; details: A549, 72 h
HepG2 [2] = assay: Antiproliferative activity against human HepG2 cells at 0.1 uM after 72 hrs by MTT assay realtive to control; assay type: functional
Outline: (§1)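 MTT assay in triplicate wells. Cells (2 × 10^3/well) were attached 24 h, then treated at 0.1, 1, 10, 50 or 100 µM for 24, 48 or 72 h. MTT added for 4 h, SDS solubilisation, absorbance at 570/650 nm. Inhibition = 1 − (OD treated − blank)/(OD control − blank). Reported as mean ± SD of three independent experiments.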

HepG2 [3] = assay: Antiproliferative activity against human HepG2 cells at 100 uM after 72 hrs by MTT assay realtive to control; assay type: functional; outline: as §1
HepG2 [4] = assay: Antiproliferative activity against human HepG2 cells at 1 uM after 24 hrs by MTT assay realtive to control; assay type: functional; outline: as §1
HepG2 [5] = assay: Antiproliferative activity against human HepG2 cells at 10 uM after 24 hrs by MTT assay realtive to control; assay type: functional; outline: as §1
HepG2 [6] = assay: Antiproliferative activity against human HepG2 cells at 0.1 uM after 48 hrs by MTT assay realtive to control; assay type: functional; outline: as §1
HepG2 [7] = assay: Antiproliferative activity against human HepG2 cells at 50 uM after 48 hrs by MTT assay realtive to control; assay type: functional; outline: as §1
A549 [8] = assay: Antiproliferative activity against human A549 cells at 1 uM after 24 hrs by MTT assay relative to control; assay type: functional; outline: as §1
A549 [9] = assay: Antiproliferative activity against human A549 cells at 10 uM after 24 hrs by MTT assay relative to control; assay type: functional; outline: as §1
A549 [10] = assay: Antiproliferative activity against human A549 cells at 0.1 uM after 48 hrs by MTT assay relative to control; assay type: functional; outline: as §1
A549 [11] = assay: Antiproliferative activity against human A549 cells at 0.1 uM after 72 hrs by MTT assay relative to control; assay type: functional; outline: as §1
HepG2 [12] = assay: Cell cycle arrest in human HepG2 assessed as accumulation at G0/G1 phase at 2.5 uM after 48 hrs by propidium iodide-staining based flow cytometry (reference value: 69.40%); assay type: functional
Outline: (§2)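 HepG2 cells at 5.0 × 10^5/well were grown 24 h, then treated at 0, 2.5, 5.0 or 10.0 µM for 48 h alongside medium-only wells. Cells fixed in 70% ice-cold ethanol for ≥24 h, treated with RNase A at 37 °C for 30 min, then stained with propidium iodide for 30 min at 4 °C in the dark. DNA content read by flow cytometry. Average of at least three experiments.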

HepG2 [13] = assay: Cell cycle arrest in human HepG2 assessed as accumulation at S phase at 5 uM after 48 hrs by propidium iodide-staining based flow cytometry (reference value: 21.46%); assay type: functional; outline: as §2
HepG2 [14] = assay: Cell cycle arrest in human HepG2 assessed as accumulation at G2/M phase at 2.5 uM after 48 hrs by propidium iodide-staining based flow cytometry (reference value: 9.13%); assay type: functional; outline: as §2
HepG2 [15] = assay: Cell cycle arrest in human HepG2 assessed as accumulation at G2/M phase at 10 uM after 48 hrs by propidium iodide-staining based flow cytometry (reference value: 9.13%); assay type: functional; outline: as §2
HepG2 [16] = assay: Induction of apoptosis in human HepG2 cells assessed as viable cells at 2.5 uM after 48 hrs by Annexin V-FITC/propidium iodide double staining-based flow cytometry (reference value: 86.4%); assay type: functional; details: HepG2, 48 h, read-out: Activity
HepG2 [17] = assay: Induction of apoptosis in human HepG2 cells assessed as late apoptotic cells at 2.5 uM after 48 hrs by Annexin V-FITC/propidium iodide double staining-based flow cytometry (reference value: 4.3%); assay type: functional
HepG2 [18] = assay: Induction of mitochondrial membrane potential loss in human HepG2 cells assessed as mitochondrial membrane potential levels at 2.5 uM after 48 hrs by rhodamine-123 dye based FACS analysis (reference value: 90.4%); assay type: functional
HepG2 [19] = assay: Induction of mitochondrial membrane potential loss in human HepG2 cells assessed as mitochondrial membrane potential levels at 20 uM after 48 hrs by rhodamine-123 dye based FACS analysis (reference value: 90.4%); assay type: functional
HepG2 [20] = assay: Induction of apoptosis in human HepG2 cells assessed as intracellular free Ca2+ levels at 5 uM after 48 hrs by FL1 channel/FACS analysis (reference value: 14.2%); assay type: functional
Outline: (§3)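 HepG2 seeded at 5.0 × 10^5 cells/mL, 24 h at 37 °C in 5% CO2, then treated 48 h (2.5–20 µM). Harvested cells were washed in ice-cold PBS and loaded with 4 µM Fluo-3/AM for 30 min. After trypsinizing, they were washed twice and resuspended in HEPES, and fluorescence was measured in the FL-1 channel by flow cytometry. Values are averages of at least three independent experiments.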

HepG2 [21] = assay: Induction of apoptosis in human HepG2 cells assessed as intracellular free Ca2+ levels at 20 uM after 48 hrs by FL1 channel/FACS analysis (reference value: 14.2%); assay type: functional; outline: as §3
HepG2 [22] = assay: Induction of apoptosis in human HepG2 cells assessed as elevation in ROS levels after 48 hrs by DCFH-DA fluorescence-based spectrometry; assay type: functional, cell-based
Outline: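 HepG2 seeded at 5.0 × 10^5 cells/mL, 24 h at 37 °C in 5% CO2, then treated 48 h. Harvested cells were washed twice in ice-cold PBS and loaded with 10 µM DCFH-DA for 30 min at 37 °C. They were then trypsinized, washed and resuspended in ice-cold HBSS, and DCF fluorescence was read on a fluorescence spectrometer.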

HepG2 [23] = assay: Induction of apoptosis in human HepG2 cells assessed as caspase-3 activity at 20 uM after 48 hrs by colorimetric assay relative to control; assay type: functional
Outline: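 After 48 h treatment, HepG2 were rinsed in ice-cold PBS and lysed 1–1.5 h on ice in buffer with 1% DTT. Lysate was spun at 10,000×g for 1 min at 4 °C; supernatant protein was measured by Bradford. Supernatant was mixed with 2× reaction buffer (1% DTT) plus caspase-3 chromogenic peptide substrate, held 4 h at 37 °C, and read at 405 nm.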

HepG2 [24] = assay: Cell cycle arrest in human HepG2 assessed as decrease in cell levels at G0/G1 phase after 48 hrs by propidium iodide-staining based flow cytometry; assay type: functional; outline: as §2
[25] = target: T1, Epidermal growth factor receptor (Homo sapiens, UniProt P00533); details: HEK293, at 1 pM
[26] = target: T1, Epidermal growth factor receptor; details: HEK293, at 10 pM
[27] = target: T1, Epidermal growth factor receptor; details: HEK293, at 0.001 µM
[28] = target: T1, Epidermal growth factor receptor; details: HEK293, at 0.01 µM

T1 sequence (P00533 whole entry): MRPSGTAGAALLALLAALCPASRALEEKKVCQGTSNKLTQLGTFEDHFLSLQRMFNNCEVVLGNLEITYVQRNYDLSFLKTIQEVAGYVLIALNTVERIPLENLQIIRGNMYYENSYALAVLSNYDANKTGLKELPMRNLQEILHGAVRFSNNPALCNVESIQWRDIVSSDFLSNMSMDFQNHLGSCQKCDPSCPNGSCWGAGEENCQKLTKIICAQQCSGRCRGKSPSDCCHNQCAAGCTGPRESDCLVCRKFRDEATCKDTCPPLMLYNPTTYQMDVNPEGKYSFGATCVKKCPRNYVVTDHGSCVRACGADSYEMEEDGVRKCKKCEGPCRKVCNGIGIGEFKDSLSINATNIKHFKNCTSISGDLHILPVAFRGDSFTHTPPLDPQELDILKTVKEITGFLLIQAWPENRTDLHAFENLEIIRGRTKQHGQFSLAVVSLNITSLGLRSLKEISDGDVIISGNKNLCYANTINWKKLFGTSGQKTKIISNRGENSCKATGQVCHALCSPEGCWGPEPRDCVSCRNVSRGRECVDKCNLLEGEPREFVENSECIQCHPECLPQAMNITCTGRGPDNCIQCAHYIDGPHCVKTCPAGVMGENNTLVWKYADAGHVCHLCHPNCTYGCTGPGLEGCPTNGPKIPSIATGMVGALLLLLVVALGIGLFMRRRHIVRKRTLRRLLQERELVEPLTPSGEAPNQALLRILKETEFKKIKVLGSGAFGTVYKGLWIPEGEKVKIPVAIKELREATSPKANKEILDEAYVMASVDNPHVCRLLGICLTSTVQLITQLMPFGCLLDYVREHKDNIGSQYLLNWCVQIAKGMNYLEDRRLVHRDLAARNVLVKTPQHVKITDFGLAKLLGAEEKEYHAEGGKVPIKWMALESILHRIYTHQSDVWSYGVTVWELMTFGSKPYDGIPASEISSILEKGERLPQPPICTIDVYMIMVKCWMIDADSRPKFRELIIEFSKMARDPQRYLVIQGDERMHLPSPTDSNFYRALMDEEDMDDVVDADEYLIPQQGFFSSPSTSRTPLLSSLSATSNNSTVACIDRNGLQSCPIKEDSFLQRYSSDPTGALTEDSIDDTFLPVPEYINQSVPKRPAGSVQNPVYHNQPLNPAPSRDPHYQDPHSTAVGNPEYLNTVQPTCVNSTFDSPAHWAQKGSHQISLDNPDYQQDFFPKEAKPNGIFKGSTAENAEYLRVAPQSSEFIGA

IC50 (A549 [1]): 9.5 µM | inhibition [25]: 16% | inhibition [26]: 17.9% | inhibition [27]: 46.2% | inhibition [28]: 61.8%
Structure (SMILES): COc1cc2c(Nc3ccc(C#N)cc3)ncnc2cc1OCCCN1CCC(c2ccccc2)CC1
Activity (HepG2 [2]): 7.4% | Activity (HepG2 [3]): 101% | Activity (HepG2 [4]): 7.9% | Activity (HepG2 [5]): 63.5% | Activity (HepG2 [6]): 5.7% | Activity (HepG2 [7]): 108% | Activity (A549 [8]): 1.9% | Activity (A549 [9]): 24.7% | Activity (A549 [10]): 1.3% | Activity (A549 [11]): 5% | Activity (HepG2 [12]): 67.07% | Activity (HepG2 [13]): 25.1% | Activity (HepG2 [14]): 10.49% | Activity (HepG2 [15]): 9.57% | viability at 2.5 µM (HepG2 [16]): 47.5% | Activity (HepG2 [17]): 3.8% | Activity (HepG2 [18]): 88.3% | Activity (HepG2 [19]): 55.9% | Activity (HepG2 [20]): 43.2% | Activity (HepG2 [21]): 52.7% | Activity (HepG2 [22]): Dose-dependent effect | Activity (HepG2 [23]): 196% | Activity (HepG2 [24]): Dose-dependent effect
